Screening results (PubChem)
Compounds with a hit are over-represented: about 2.3% of the library has one in this group of screens.
LGR2 inh = blocks bursicon-induced cAMP signaling via Drosophila LGR2. HEK293 LGR2, CRE-luciferase, bursicon-stimulated, 4 h. inhibition, % at 9.99 µM. AID 720647. 380,000 compounds, 0.35% hits;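 active = drop in luminescence signal, shown as inhibition above about 50% in the replicate tests, limit read from the data, passing the limit was not always enough; inconclusive = probably only some replicates passing the limit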;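 note: agonist challenge used bursicon conditioned medium at about half maximal strength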
EWS-Fli block = inhibitors of EWS/Fli oncoprotein transcriptional activity; A673 NR0B1-luciferase reporter, viability-normalised; inhibition, % at 12.6 µM; 350,000 compounds, 0.67% hits; AID 651661;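 active = mean inhibition of at least 50% after viability correction, with every replicate also passing that limit; inconclusive = mean reaches 50% but only one of two replicates passes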;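 note: firefly luciferase signal divided by Alamar Blue viability fluorescence both relative to DMSO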
TWEAK Fn14 block = blocks TWEAK-Fn14 interaction in a reporter cell assay; TWEAK-stimulated Fn14 reporter cells, luciferase luminescence, 8 h; inhibition, % at 10 µM; 360,000 compounds, 2% hits; in the data active = inhibition above about 50%
FN deposition inh = fibronectin deposition inhibition; AH1F fibroblasts, Alexa488-fibronectin deposition fluorescence, overnight; inhibition, % at 12.6 µM; 350,000 compounds, 0.086% hits; AID 743247;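 active = mean inhibition across replicates of 30% or more, regardless of how many single replicates reach that level; inconclusive = mean under 30% yet at least half of replicates reach 30%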;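 note: positive control wells lacked labelled fibronectin entirely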
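Assay system: AH1F fibroblasts assembling fluorescent fibronectin matrix; Amount: 10000 AH1F cells per well; Buffer or medium: DMEM, 2% serum; Probe or stimulus: Alexa488-fibronectin, 24 nM final in well; Doses: single compound dose, delivered by pin transfer; Incubation: 1 h adhesion, overnight exposure; Measured by: fluorescence 485/525 nm; Read-out: fibronectin deposition inhibition.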
Xi reactivation = reactivates the inactive X chromosome in mouse fibroblasts; XiGFP mouse fibroblasts, % GFP-positive cells imaging, 3 d; cells co-treated with 5-aza-dC sensitizer; scaled so ellipticine positive control = 100%; activation, % at 7.58 µM; 360,000 compounds, 0.055% hits;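 active = mean normalized replicate activation at least 10% and every replicate at or above 10%; inconclusive = only one of the two criteria met; inactive = mean below 10% and not all replicates reach 10%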;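 note: 0% = median of on-plate neutral control wells and 100% = ellipticine 6 µM median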
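material = 68-5-11 XiGFP fibroblast line | medium = DMEM plus 5-aza-dC sensitizer | schedule = 3 days compound exposure | benchmarks = positive control ellipticine, 6 µM final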
TROY signal inh = inhibitors of TROY-dependent NF-kB signaling | Q293 LMP1-TROYcd NF-kB luciferase reporter, 4 h | AID 1347056 | inhibition, % at 10 µM | 360,000 compounds, 0.98% hits;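 active = compounds whose plate-normalised and pattern-corrected inhibition of the luciferase reporter signal at the single screening dose is 50% or more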
The depositor's hits bear a star; u = inconclusive; x = no result shown.

SMILES	LGR2 inh	EWS-Fli block	TWEAK Fn14 block	FN deposition inh	Xi reactivation	TROY signal inh
c1ccc(-c2ccc3ncccc3n2)cc1	-34	-101	-9	4	0	53*
C=C1C(=O)C2=CC1CCC(=O)C1(C)CCC(OC(C)=O)C(C)(C)C1CC2O (stereo unspecified)	103*	57*	101*	14	1	46
O=C(NCC[C@H]1CC[C@H](NC(=O)c2cccnc2)[C@H](CO)O1)Nc1ccc(F)cc1	1	0	x	x	0	x
CC[C@@]1(C(=O)OC)N[C@H](CN(C)S(=O)(=O)c2ccc(C(F)(F)F)cc2)[C@@H]2C(=O)N(C)C(=O)[C@@H]21	-6	-1	83*	3	0	17
O=C(C[C@H]1C=C[C@H](NC(=O)c2cccc(F)c2)[C@H](CO)O1)Nc1nccs1	4	-33	x	9	0	x
CC1(C(=O)OCC(=O)Nc2nc(-c3ccc(F)c(F)c3)cs2)CC1(Cl)Cl (stereo unspecified)	19	-20	72*	5	0	82*
CCN(CC(O)Cn1c2ccccc2c2ccccc21)S(=O)(=O)c1ccc(C)cc1 (stereo unspecified)	x	x	30	x	x	23
COC(=O)/C=c1\sc2ncnn2c1=O	4	x	74*	x	x	x
C[C@@H](NC(=O)C[C@H]1C[C@H]2c3cc(NC(=O)CN(C)C)ccc3O[C@H]2[C@@H](CO)O1)c1ccccc1	0	0	x	-20	0	x
CCC(=O)Nc1ccc2nc(C3CC3)n(Cc3ccc(C(C)(C)C)cc3)c(=O)c2c1	-63	-11	66*	11	0	75*
N#C/C(=N\Nc1cccc(C(F)(F)F)c1)C(=O)c1csc(-c2cccnc2)n1	12	12	-16	-4	0	66*
COc1cccc(-c2cc(C(=O)N3CC4(C)CC3CC(C)(C)C4)no2)c1 (stereo unspecified)	x	x	17	x	x	-16
COc1cc(CN2CCc3ccccc3C2)ccc1O	39	36	91*	-5	2	19
CCCCCCCCn1ccc(=N)cc1	12	15	-6	-3	0	0
Cc1cc(NC(=O)CSc2nc(C(C)(C)C)nc3ccccc23)no1	-16	46	20	-2	0	22
CC1Cc2nc(SCC(=O)Nc3ccc4c(c3)OCCO4)n(C)c(=O)c2S1 (stereo unspecified)	x	x	42	x	x	71*
O=C(CCCCCCCC(=O)c1ccccc1)c1ccccc1	x	2	3	6	0	-22
N=c1c2c(ncn1Cc1ccco1)Oc1c(ccc3ccccc13)C2c1ccccc1 (stereo unspecified)	10	x	56*	7	0	12
Cc1nc(NCCc2ccccc2)c2oc3ccccc3c2n1	x	x	52*	4	x	30
Cc1ccc(O)c(C(=O)/C=C/c2ccc3c(c2)OCCCO3)c1	-30	-12	56*	x	1	-26
COc1ccc2c3c(n(C)c2c1)[C@@H](CO)N(Cc1ccccc1)CC31CCN(C(=O)c2ccccc2F)CC1	10	33	x	x	0	x
COc1cc(C(=O)O/N=C(\N)c2ccccn2)cc(OC)c1OC	-19	-11	-30	7	1	-29
C[C@@H]1CCCCO[C@H](CN(C)CC2CC2)[C@@H](C)CN([C@H](C)CO)C(=O)c2cc(NC(=O)Nc3cccc4ccccc34)ccc2O1	-15	-2	x	x	0	x
CNC[C@H]1Oc2ccc(NC(C)=O)cc2C(=O)N(C)C[C@H]1C	x	x	x	-4	0	x
C[C@@]12C(=O)Nc3cc(F)ccc3C(=O)N1[C@H]1c3cc(Br)ccc3OC[C@@H]1[C@@H]2c1ccccc1	-2	50	22	-4	0	15
SMILES	LGR2 inh	EWS-Fli block	TWEAK Fn14 block	FN deposition inh	Xi reactivation	TROY signal inh
CCCCN=C1NN=C(c2ccc3c(c2)OCCO3)CS1	35	-16	70*	-9	0	62*
CC(C)(C)c1nn(-c2ccccc2)c2[nH]c(=O)c(CNc3ccc4c(c3)OCCO4)cc12	18	x	96*	x	x	82*
O=C(Nc1ccc2c(c1)OCO2)c1ccc(Cl)cc1Cl	-4	x	16	x	0	-20
Clc1ccc(-c2nc(-c3ccccn3)no2)cc1Cl	x	x	80*	x	x	29
Cc1ccc(S(=O)(=O)N(C)Cc2ccc(C(=O)N/N=C/c3ccc(OC(F)F)cc3OC(F)F)cc2)cc1	x	18	60*	-11	0	36
O=C(O)c1cc(-c2ccc3c(c2)OCO3)nc2ccc(Cl)cc12	19	x	-17	x	0	-54
CCCc1ccc(-c2ccc(F)c(N)c2)nc1	79*	x	89*	x	x	63*
Clc1ccccc1OCc1nc(-c2ccccn2)no1	x	x	33	1	x	7
CC(=O)N1CCc2cc(S(=O)(=O)NCCC(=O)Nc3ccc4c(c3)OCCO4)ccc21	x	x	-22	x	x	-60
C[C@@H]1CCCCO[C@@H](CN(C)Cc2ccc3c(c2)OCO3)[C@@H](C)CN([C@H](C)CO)C(=O)c2cc(NC(=O)Nc3cccc4ccccc34)ccc2O1	-1	2	x	x	0	x
O=C(Nc1nc2c(s1)CCCC2)c1ccc(Br)s1	26	x	55*	x	x	6
Cc1cccc(Nc2nc3c(S(=O)(=O)c4ccccc4)nnn3c3ccccc23)c1	0	1	-44	2	0	53*
CN1CCS/C1=C\C=C1/SC(=S)N(CC(=O)O)C1=O	1	-10	14	-3	0	-8
COc1ccc(-c2nnc3ccc(SCC(=O)Nc4nc5ccc(C)cc5s4)nn23)cc1OC	-9	x	98*	13	0	87*
CN(C)c1ccc(-c2nc3ccccc3n2C)cc1	74*	x	43	x	x	-3
COc1ccc(OC)c(NC(=O)CSc2nc3ccccc3c(=O)n2CCNC(C)=O)c1	x	x	76*	1	x	-16
C[C@@H]1CN([C@@H](C)CO)C(=O)c2cc(NS(C)(=O)=O)ccc2O[C@@H](C)CCCCO[C@H]1CN(C)Cc1ccncc1	x	-3	x	x	x	x
CCN(CC)c1ccc(/C=C(/C#N)c2nc3ccccc3[nH]2)c(OC(C)C)c1	x	x	76*	x	x	69*
CC(C)OC(=O)c1ccc(NCc2cc(O)ccc2O)cc1	x	69*	101*	10	1	16
CCNC(=O)Nc1ccc2c(c1)C(=O)N(C)[C@@H]1CC[C@H](CC(=O)Nc3ccccc3)O[C@H]1CO2	-7	10	x	-11	0	x
Cc1cc(/C=N/Nc2ncnc(N)c2[N+](=O)[O-])c(C)n1-c1ccccc1	79*	83*	98*	-1	0	83*
COc1ccc(CN(C)C[C@H]2OCCCC[C@@H](C)Oc3ccc(NC(=O)Nc4ccc(C(F)(F)F)cc4)cc3C(=O)N([C@@H](C)CO)C[C@@H]2C)cc1	x	66*	x	x	0	x
N#C[C@H]1[C@H](c2ccc(C#Cc3ccccc3F)cc2)[C@H](CO)N1C(=O)C1CCCC1	104*	1	x	26	0	x
N#CC(=C1C=CC(=NO)C(Cl)=C1)c1ccc(Cl)cc1	-15	10	64*	-24	0	27
COc1ccc(NC(=O)Nc2ccc3c(c2)C(=O)N([C@@H](C)CO)C[C@H](C)[C@@H](CN(C)S(=O)(=O)c2cccs2)OCCCC[C@@H](C)O3)cc1	17	-3	x	x	0	x
CNC[C@H]1OCCCC[C@@H](C)Oc2ccc(NC(=O)Nc3ccccc3)cc2C(=O)N([C@@H](C)CO)C[C@@H]1C	-16	-2	x	x	0	x
COc1ccc(-c2cnc3c(c2)C(=O)N([C@H](C)CO)C[C@H](C)[C@H](CN(C)C(=O)Nc2ccc(F)cc2)O3)cc1	-5	-1	x	2	0	x
